Laboratory results: ChEMBL document CHEMBL2346534, “Design, synthesis and in vitro anti-proliferative activity of 4,6-quinazolinediamines as potent EGFR-TK inhibitors” (Eur J Med Chem, 2013)

Legend:
Assay type in all cases: functional
[1] = test system: T47D; test: Cytotoxicity against human T47D cells after 48 hrs by SRB assay
Method in brief: (§1)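 NCI 60 five-dose screen. Cells in RPMI 1640 with 5% FBS and 2 mM L-glutamine, plated at 5000–40,000 cells/well by doubling time, pre-incubated 24 h at 37 °C, 5% CO2. Time-zero plates TCA-fixed at drug addition. Final concentrations 0.01, 0.1, 1, 10 and 100 µM (DMSO stock), 48 h exposure. TCA fixation, 0.4% SRB stain, absorbance 515 nm. GI50 from [(Ti−Tz)/(C−Tz)]×100 = 50.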

[2] = test system: BT-549; test: Cytotoxicity against human BT549 cells after 48 hrs by SRB assay; settings: BT-549, 48 h
Method in brief: (§2)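 NCI 60-panel five-dose screen. Cells in RPMI 1640 with 5% FBS and 2 mM L-glutamine, plated at 5000–40,000 cells/well by doubling time, preincubated 24 h at 37 °C/5% CO2. Drug from DMSO stock added at 0.01, 0.1, 1, 10 and 100 µM, then 48 h. TCA fixation, SRB stain, absorbance at 515 nm, time-zero plates included. GI50 = 50% reduction in net protein increase versus control.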

[3] = test system: MDA-MB-231; test: Cytotoxicity against human MDA-MB-231/ATCC cells after 48 hrs by SRB assay; settings: MDA-MB-231, 48 h; method in brief: as §2
[4] = test system: MCF7; test: Cytotoxicity against human MCF7 cells after 48 hrs by SRB assay; settings: MCF7, 48 h; method in brief: as §2
[5] = test system: UO-31; test: Cytotoxicity against human UO31 cells after 48 hrs by SRB assay; settings: UO-31, 48 h; method in brief: as §1
[6] = test system: A498; test: Cytotoxicity against human A498 cells after 48 hrs by SRB assay; settings: A498, 48 h; method in brief: as §2
[7] = test system: SK-OV-3; test: Cytotoxicity against human SKOV3 cells after 48 hrs by SRB assay; settings: SK-OV-3, 48 h
Method in brief: (§3)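 NCI 60-panel five-dose screen. Cells in RPMI 1640 with 5% FBS and 2 mM L-glutamine are plated at 5000–40,000 cells/well by doubling time and preincubated 24 h at 37 °C in 5% CO2. Drug in DMSO is tested at 0.01, 0.1, 1, 10 and 100 μM for 48 h. Cells are TCA-fixed, stained with SRB and read at 515 nm. GI50 is the concentration giving 50% reduction in net protein increase relative to time-zero and control plates.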

[8] = Cytotoxicity against human NCI-ADR-RES cells after 48 hrs by SRB assay; method in brief: as §3
[9] = test system: OVCAR-5; test: Cytotoxicity against human OVCAR5 cells after 48 hrs by SRB assay; settings: OVCAR-5, 48 h; method in brief: as §3
[10] = test system: SK-MEL-5; test: Cytotoxicity against human SK-MEL-5 cells after 48 hrs by SRB assay; settings: SK-MEL-5, 48 h; method in brief: as §3
[11] = test system: SK-MEL-2; test: Cytotoxicity against human SK-MEL-2 cells after 48 hrs by SRB assay; settings: SK-MEL-2, 48 h; method in brief: as §3
[12] = test system: M14; test: Cytotoxicity against human M14 cells after 48 hrs by SRB assay; settings: M14, 48 h; method in brief: as §2
[13] = test system: Malme-3M; test: Cytotoxicity against human MALME-3M cells after 48 hrs by SRB assay; method in brief: as §2
[14] = test system: SF-295; test: Cytotoxicity against human SF295 cells after 48 hrs by SRB assay; settings: SF-295, 48 h; method in brief: as §3
[15] = test system: SF-539; test: Cytotoxicity against human SF539 cells after 48 hrs by SRB assay; settings: SF-539, 48 h; method in brief: as §3
[16] = test system: SW-620; test: Cytotoxicity against human SW620 cells after 48 hrs by SRB assay; settings: SW-620, 48 h; method in brief: as §1
[17] = test system: HCT-116; test: Cytotoxicity against human HCT116 cells after 48 hrs by SRB assay; settings: HCT-116, 48 h; method in brief: as §2
[18] = test system: HCC 2998; test: Cytotoxicity against human HCC2998 cells after 48 hrs by SRB assay; settings: HCC 2998, 48 h; method in brief: as §2
[19] = test system: NCI-H522; test: Cytotoxicity against human NCI-H522 cells after 48 hrs by SRB assay; settings: NCI-H522, 48 h; method in brief: as §3
[20] = test system: NCI-H460; test: Cytotoxicity against human NCI-H460 cells after 48 hrs by SRB assay; settings: NCI-H460, 48 h; method in brief: as §3
[21] = test system: NCI-H322M; test: Cytotoxicity against human NCI-H322M cells after 48 hrs by SRB assay; method in brief: as §3
[22] = test system: NCI-H226; test: Cytotoxicity against human NCI-H226 cells after 48 hrs by SRB assay; settings: NCI-H226, 48 h; method in brief: as §3
[23] = test system: A549; test: Cytotoxicity against human A549/ATCC cells after 48 hrs by SRB assay; settings: A549, 48 h; method in brief: as §2
[24] = test system: HL-60(TB); test: Cytotoxicity against human HL-60(TB) cells after 48 hrs by SRB assay; settings: HL-60, 48 h
Method in brief: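 NCI 60-panel five-dose screen. Cells were grown in RPMI 1640 with 5% FBS and 2 mM L-glutamine and preincubated 24 h before dosing. Compound from DMSO stock was given at five 10-fold concentrations for 48 h at 37 °C, 5% CO2. Suspension cells were fixed with TCA (final 16%), SRB-stained, and read at 515 nm. GI50, TGI and LC50 came from time-zero, control and treated absorbances.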

[25] = test system: CCRF-CEM; test: Cytotoxicity against human CCRF-CEM cells after 48 hrs by SRB assay; method in brief: as §2
[26] = read-out: LC50 (the source's name)

## NC(=O)Nc1ccc2ncnc(Nc3ccc(Cl)cc3)c2c1
[1]
  GI50: 6.47 µM
  TGI: 72.3 µM
[1]; [26]
  CC50: > 100 µM
[2]
  GI50: 18.2 µM
  TGI: 79.3 µM
[2]; [26]
  CC50: > 100 µM
[3]
  GI50: 8.92 µM
  TGI: 37.7 µM
[3]; [26]
  CC50: > 100 µM
[4]
  GI50: 26.2 µM
  TGI: > 100 µM
[4]; [26]
  CC50: > 100 µM
[5]
  GI50: 4.22 µM
  TGI: 43 µM
[5]; [26]
  CC50: > 100 µM
[6]
  GI50: 0.45 µM
  TGI: 13 µM
[6]; [26]
  CC50: 64.8 µM
[7]
  GI50: 3.52 µM
  TGI: 20.5 µM
[7]; [26]
  CC50: > 100 µM
[8]
  GI50: 19.5 µM
  TGI: > 100 µM
[8]; [26]
  CC50: > 100 µM
[9]
  GI50: 15.2 µM
  TGI: 90.3 µM
[9]; [26]
  CC50: > 100 µM
[10]
  GI50: 13.5 µM
  TGI: 30.7 µM
[10]; [26]
  CC50: 70.1 µM
[11]
  GI50: 15.1 µM
  TGI: 42.7 µM
[11]; [26]
  CC50: > 100 µM
[12]
  GI50: 25 µM
  TGI: 76 µM
[12]; [26]
  CC50: > 100 µM
[13]
  GI50: 22 µM
  TGI: 60.7 µM
[13]; [26]
  CC50: > 100 µM
[14]
  GI50: 14.8 µM
  TGI: 45.5 µM
[14]; [26]
  CC50: > 100 µM
[15]
  GI50: 25.5 µM
  TGI: > 100 µM
[15]; [26]
  CC50: > 100 µM
[16]
  GI50: 39.7 µM
  TGI: > 100 µM
[16]; [26]
  CC50: > 100 µM
[17]
  GI50: 24.9 µM
  TGI: > 100 µM
[17]; [26]
  CC50: > 100 µM
[18]
  GI50: 37.6 µM
  TGI: > 100 µM
[18]; [26]
  CC50: > 100 µM
[19]
  GI50: 2.4 µM
  TGI: 20.9 µM
[19]; [26]
  CC50: > 100 µM
[20]
  GI50: 22.4 µM
  TGI: > 100 µM
[20]; [26]
  CC50: > 100 µM
[21]
  GI50: 0.36 µM
  TGI: 6.64 µM
[21]; [26]
  CC50: > 100 µM
[22]
  GI50: 22.3 µM
  TGI: > 100 µM
[22]; [26]
  CC50: > 100 µM
[23]
  GI50: 19.2 µM
  TGI: > 100 µM
[23]; [26]
  CC50: > 100 µM
[24]
  GI50: 24.4 µM
  TGI: 69.8 µM
[24]; [26]
  CC50: > 100 µM
[25]
  GI50: 16.4 µM
  TGI: > 100 µM
[25]; [26]
  CC50: > 100 µM
